Bioassay records (PubChem BioAssay)
CDK5 p35 inh: CDK5/p35 (human) kinase inhibition | 330,000 compounds, 0.01% hits | Q00535+Q15078 | AID 488839 | inhibition, % at 10 µM | Recombinant CDK5/p35, ADP-Glo luminescence, 60 min;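 active = highest replicate inhibition of at least 50% and at least 75% of replicates reaching 50%; inconclusive = only one of the two criteria met; inactive = both criteria failed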;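 note: plate controls were DMSO neutral control for no effect and GW8510 at 10 µM for full effect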
PKA-R2B act: PKA-R2B complex activation; PKA-R2B holoenzyme dissociation, Cy5-IP20 fluorescence polarization; R2B truncated from residue 108, S112A mutant; 0% DMSO only, 100% 113 µM cGMP; P22694+P31323; activation, % at 11.4 µM; AID 504700; 340,000 compounds, 0.079% hits;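 active = activation above a cutoff set at the mean over all compounds plus 3 SD, cut at about 18% in these data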;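 note: higher means more holoenzyme dissociation and a rise in polarization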
dFosB act: enhances mouse delta FosB homodimer DNA binding. P13346. purified delta FosB, TAMRA-CDK5 oligo fluorescence polarization; percent of positive-control signal above neutral wells. activation, % at 25 µM. 340,000 compounds, 0.99% hits;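 active = mean activation above about 17%, with every replicate also reaching it, limit read from the data, passing the limit was not always enough; inconclusive = only one of the two conditions met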
SR-BI DiI-HDL act: activators of SR-BI mediated HDL lipid uptake | CHO ldlA[mSR-BI] cells, DiI-HDL uptake fluorescence, 3 h; 100 = double the neutral-control signal | 320,000 compounds, 0.096% hits | activation, % at 12.5 µM;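 active = mean replicate activation of at least 60% and every replicate at or above 60%; inconclusive = mean or all-replicate condition met, but not both; inactive = mean below 60% and not all replicates reaching 60%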;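 note: 0% = median plate neutral-control signal and 100% = twice that signal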
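Material: SR-BI-overexpressing, LDLR-lacking CHO cells; schedule: compound exposure 3 h, 37 °C; reagent: DiI-labelled HDL at 10 µg/mL final; technique: bottom-read fluorescence, 550/595 nm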
SR-BI HDL uptake: blocks mouse SR-BI lipid uptake from DiI-HDL | ldlA[mSR-BI] CHO cells, DiI-HDL uptake fluorescence, 3 h | inhibition, % at 12.5 µM | 320,000 compounds, 0.96% hits;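 active = mean replicate inhibition of at least 70% and a set share of replicates each scoring 70 or more; inconclusive = meets just one of the two criteria; inactive = fails both criteria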;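 note: 0% = median of neutral control wells and 100% = median of positive control wells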
Target sequence (Q61009 whole entry, looked up): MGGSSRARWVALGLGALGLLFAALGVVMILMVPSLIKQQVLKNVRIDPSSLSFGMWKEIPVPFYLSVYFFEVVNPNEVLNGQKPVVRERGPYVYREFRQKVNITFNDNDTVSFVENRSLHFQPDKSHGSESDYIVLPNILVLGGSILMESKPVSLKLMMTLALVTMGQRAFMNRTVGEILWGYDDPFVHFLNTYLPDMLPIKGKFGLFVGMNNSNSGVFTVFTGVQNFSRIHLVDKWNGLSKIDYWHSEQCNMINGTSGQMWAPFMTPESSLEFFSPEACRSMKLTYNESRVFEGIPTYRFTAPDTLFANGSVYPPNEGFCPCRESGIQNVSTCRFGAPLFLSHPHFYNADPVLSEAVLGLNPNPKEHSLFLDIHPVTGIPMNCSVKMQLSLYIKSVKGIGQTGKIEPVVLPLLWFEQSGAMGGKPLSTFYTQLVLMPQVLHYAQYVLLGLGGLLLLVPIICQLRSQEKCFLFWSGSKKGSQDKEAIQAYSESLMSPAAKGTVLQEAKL
PKA-R1A activ: PKA-R1A complex activation. P00514+P68181. PKA-R1A dissociation, Cy5-IP20 fluorescence polarization; scaled: DMSO 0%, 113 µM cGMP 100%. activation, % at 11.4 µM. 340,000 compounds, 0.083% hits. AID 504707;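 active = percent activation above the mean of all tested compounds plus 3 SD, cut at about 19% in these data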;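 note: higher means more PKAc released from R1A so a rise in polarization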
DiI quencher: DiI fluorescence quenching in cell-free counter-screen; shares compounds with SR-BI HDL uptake; cell-free DiI-HDL fluorescence quenching, 30 min; AC50, µM (titrated, usually from 35 µM), for inactives: at the top dose activity change, negative = quenching; 470 compounds, 20% hits; AID 540326;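 active = quenching, a falling signal, with AC50 below a set limit tied to the top valid dose, actives reach about 32 µM in these data; inconclusive = no clear call, values can overlap the other calls; inactive = rising signal, and the rest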
* marks the source's active call; other numbers are inactive results; ? = inconclusive; / = no result given. The list is not random: actives were taken first. Their share in the collection is about 2.1%.

SMILES	CDK5 p35 inh	PKA-R2B act	dFosB act	SR-BI DiI-HDL act	SR-BI HDL uptake	PKA-R1A activ	DiI quencher
COc1ccc2c(c1)CC(C1(O)C(=O)N(C)c3ccccc31)C2=O (configuration not stated)	1	6	3	-85	85*	5	-5%
CCOC(=O)Nc1ccc2c(c1)N(C(=O)C(C)N1CCCC1)c1ccccc1CC2 (configuration not stated)	0	-9	-4	16	-16	-6	-1%
Cc1ccc(Nc2cc(C)nc(-c3ccccc3O)n2)cc1	-1	-2	6	-50	50	-9	/
Cc1cc(-c2ccccc2)nc(N/N=C/c2ccccc2F)n1	-1	5	-1	-61	61	-10	/
COc1ccc(-n2nc3c(N4CCC(C(=O)NCCc5ccco5)CC4)nnc(C)c3c2C)cc1	-4	-4	-6	-38	38	6	/
COc1ccccc1CNC(=O)C1CCCN(S(=O)(=O)c2cccc3nonc23)C1 (configuration not stated)	0	-3	-6	3	-3	-8	/
CCOC(=O)c1c(Nc2nc(C)c(C(=O)NC)s2)sc(C)c1C	-1	-5	-12	-93	93*	-2	-14%
COC(=O)[C@@]1(Cc2ccc(F)cc2)[C@H]2c3cc(C(=O)N4CCCC4)n(CCCNc4ncc(C(F)(F)F)cc4Cl)c3C[C@H]2CN1C(=O)c1ccccc1	0	0	-12	-30	30	-2	-1%
CN(C)CCN(C(=O)c1ccc2ccccc2c1)c1nc2cc3c(cc2s1)OCO3	/	6	/	/	/	-7	/
COc1ccc(CCN(C)C2CCCN(C(=O)c3sccc3C)C2)cc1OC (configuration not stated)	0	4	-10	4	-4	-1	/
COc1ccc(CNCCSc2nnnn2C)cc1OC	1	-6	-6	3	-3	-15	/
O=C(Nc1ccc(N2CCOCC2)cc1)c1cc2c(s1)CCCC2	-1	-5	-7	-100	100*	-10	16µM*
COC(=O)c1[nH]c2cc(OC)ccc2c1NC(=O)c1ccc2c(c1)OCO2	0	-20	5	-72	72*	-1	12µM*
C=C(CN(C)C)C(=O)c1ccc(OC2OC(COC(C)=O)C(OC(C)=O)C(OC(C)=O)C2OC(C)=O)cc1 (configuration not stated)	1	-4	21*	-94	94*	-1	-1%
O=C(Nc1ccn(Cc2c(F)c(F)c(F)c(F)c2F)n1)c1ccc(COc2ccccc2Cl)cc1	0	-4	4	-73	73*	-1	-1%
CC(C(=O)NCc1cccnc1)c1ccc([N+](=O)[O-])cc1 (configuration not stated)	-6	-2	4	36	-36	-16	/
CNc1cnn(-c2ccc(C)cc2)c(=O)c1Sc1ccc(C)cc1	1	4	-8	-70	70*	-3	1%
CC(C)C(=O)Nc1sc2c(c1-c1nc3ccccc3[nH]1)CCCC2	-1	4	-9	-101	101*	5	21µM*
CC(=O)c1cc(C#N)c(SCc2ccccc2C#N)nc1C	-2	10	-2	-75	75*	4	-1%
COc1ccccc1NC(=O)Cn1ncc2c1-c1ccccc1OC2	1	1	-7	22	-22	-4	/
O=S(=O)(NCC(c1ccc2c(c1)OCO2)N1CCN(c2ccccc2)CC1)c1ccccc1 (configuration not stated)	0	-4	-8	28	-28	-14	/
O=C(N[C@@H]1C/C=C\C[C@@H](CC(=O)N(CCO)Cc2ccccc2)C(=O)NCCOC1=O)OCC1c2ccccc2-c2ccccc21	0	-12	0	-78	78*	-15	-9%
Cc1ccc(N(CC(=O)Nc2ccc(Br)c(C)c2)S(=O)(=O)c2c(C)[nH]c(=O)[nH]c2=O)cc1	0	-8	-9	29	-29	-6	/
Cc1ccc(NC(=O)c2ccc(S(=O)(=O)NCc3ccco3)cc2)nc1	0	8	15	-4	4	-10	/
COc1ccc(N2C(=O)C3C(C2=O)C3(c2ccccc2)c2ccccc2)cc1 (configuration not stated)	-2	-7	-9	-22	22	-8	0%
SMILES	CDK5 p35 inh	PKA-R2B act	dFosB act	SR-BI DiI-HDL act	SR-BI HDL uptake	PKA-R1A activ	DiI quencher
COCCNC(=O)CSc1ccccc1C(=O)NCC1CCCCC1	-1	-11	1	22	-22	-9	/
CCOC(=O)c1cc(-c2ccccc2)sc1NC(=O)COC(=O)c1ccc(Cl)c(S(N)(=O)=O)c1	-5	-4	-3	-28	28	4	/
CC(C)(C)C(=O)Cn1c(=N)n(Cc2ccccc2)c2ccccc21	-3	-4	-9	-5	5	-2	/
CCc1nnc(NC(=O)Cn2c(=O)oc3ccccc32)s1	0	2	6	27	-27	-9	/
CCc1nnc(NC(=O)C(c2ccccc2)c2ccccc2)s1	0	-2	-8	/	/	4	/
Cc1c(Cl)cccc1NC(=S)C(=C([O-])c1ccc(Cl)s1)[n+]1ccccc1	0	-6	-3	-25	25	-12	/
Clc1ccc(-c2cc(-c3nnc4n3CCCCC4)c3ccccc3n2)cc1	-1	-6	-14	-83	83*	-18	1%
C[C@H](CO)N1C[C@H](C)[C@@H](CN(C)C(=O)Nc2ccc3c(c2)OCO3)Oc2c(NC(=O)Nc3ccc4c(c3)OCO4)cccc2C1=O	0	3	-2	-28	28	-18	/
CCOc1ccc(NC(=O)CN2CCN(CC(=O)Nc3ccc(N(C)C)cc3)CC2)cc1	1	-7	-3	-86	86*	-7	-13%
COc1ccc(C(=O)Nc2nc3ccccc3[nH]2)cc1OC	-1	-5	6	-14	14	-8	/
CCN=C1SC(CC(=O)Nc2ccccc2OCC)C(=O)N1CC (configuration not stated)	1	0	-10	-70	70	2	/
Cc1ccc(NC(=O)c2cc(S(=O)(=O)N3CCOCC3)c(Br)s2)cc1	2	2	0	-73	?	-13	3%
COc1cc(C)c(NC(=O)c2cc(C3CC3)nc3c2cnn3C(C)C)cc1OC	-1	-6	-10	-34	34	-1	/
